Experimental data reported in ChEMBL document CHEMBL1130101, “A virtual screening approach applied to the search for trypanothione reductase inhibitors” (J Med Chem, 1997).

Columns and labels:
[1] = target: Trypanothione reductase (Trypanosoma cruzi) (UniProt P28593); experiment: Percent Inhibition of trypanothione reductase activity at 57 uM concentration
In short: (§1)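 TR-catalysed reduction of trypanothione disulfide; the reaction rate was measured without inhibitor (r0) and with inhibitor (rinh). Percent inhibition = (r0 − rinh)/r0 × 100. Measured percentages carry an error of about 10%.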

[2] = target: Trypanothione reductase (Trypanosoma cruzi) (UniProt P28593); experiment: Percent Inhibition of trypanothione reductase activity at 28.5 uM concentration; in short: as §1
[3] = target: Trypanothione reductase (Trypanosoma cruzi) (UniProt P28593); experiment: Percent Inhibition of trypanothione reductase activity at 5.7 uM concentration; in short: as §1
[4] = target: Trypanothione reductase (Trypanosoma cruzi) (UniProt P28593); experiment: Natural log of the value in (uM) of inhibition constant was tested against Trypanothione Reductase

Trypanothione reductase (Trypanosoma cruzi), sequence (P28593 whole entry, looked up): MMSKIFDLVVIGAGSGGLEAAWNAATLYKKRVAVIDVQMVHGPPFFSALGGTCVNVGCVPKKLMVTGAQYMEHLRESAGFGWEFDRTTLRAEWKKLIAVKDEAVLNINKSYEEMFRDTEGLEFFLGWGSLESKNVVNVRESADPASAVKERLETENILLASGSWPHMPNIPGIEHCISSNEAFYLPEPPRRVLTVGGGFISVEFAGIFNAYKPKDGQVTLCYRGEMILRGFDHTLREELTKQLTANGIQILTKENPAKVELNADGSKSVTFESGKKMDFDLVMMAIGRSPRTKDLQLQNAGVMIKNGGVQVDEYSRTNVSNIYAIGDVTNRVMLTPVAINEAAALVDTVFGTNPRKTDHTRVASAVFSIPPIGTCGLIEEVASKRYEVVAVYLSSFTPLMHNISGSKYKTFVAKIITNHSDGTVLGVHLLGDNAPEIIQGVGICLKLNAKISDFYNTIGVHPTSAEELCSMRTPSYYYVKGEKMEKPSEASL

Row | Structure (SMILES) | inhibition [1] [%] | inhibition [2] [%] | inhibition [3] [%] | Natural log of inhibition constant (Ki in uM) [4]
1 | Cc1cc(-c2ccccc2)nnc1NCCN1CCOCC1 | 12 | 16 | 18 | –
2 | NCCN(CCN)CCCNc1cc(Cl)ccc1Sc1ccccc1 | – | – | – | 1.5
3 | NCCCNCCCCNCCCNC(=O)CCc1ccc(O)c(O)c1 | – | – | – | 4.44
4 | CN1CCN(CCCNc2cc(Cl)ccc2Sc2ccccc2)CC1 | – | – | – | 3.3
5 | COc1ccc(/C=C/C(=O)NCCCNCCCCN)cc1 | – | – | – | 5.6
6 | CN1CCN(CCCNc2cc(Cl)ccc2Sc2ccc(Cl)cc2)CC1 | – | – | – | 4.04
7 | Clc1ccc(Sc2ccc(Cl)cc2NCCN2CCCCC2)cc1 | – | – | – | 6.9
8 | Clc1ccc(Sc2ccccc2NCCN2CCCC2)cc1 | – | – | – | 5.08
9 | Clc1ccc(C(c2ccccc2)N2CCNCC2)cc1 (stereo not drawn) | 40 | 30 | 0 | –
10 | c1ccc(Sc2ccccc2NCCCN2CCCC2)cc1 | – | – | – | 4.73
11 | CCN(CC)CCNc1cc(Cl)ccc1Sc1ccccc1 | – | – | – | 6.21
12 | Clc1ccc(Sc2ccccc2)c(NCCCN2CCCCC2)c1 | – | – | – | 3.95
13 | NCCCNCCCNC1=C(c2c[nH]c3ccccc23)C(=O)NC1=O | – | – | – | 0.91
14 | O=C(CCc1ccc(O)c(O)c1)NCCCCNCCCNC(=O)CCc1ccc(O)c(O)c1 | – | – | – | 2.01
15 | Cc1ccc(Sc2ccc(F)cc2)c(NCCCN2CCN(C)CC2)c1 | – | – | – | 5.35
16 | CN(C)CCNc1cc(Cl)ccc1Sc1ccccc1 | – | – | – | 4.38
17 | NCCCCNCCCNC(=O)CCc1ccc(O)c(O)c1 | – | – | – | 4.68
18 | Cc1cccc(C)c1OCC(O)CN1CCNCC1 (stereo not drawn) | 7 | 0 | 0 | –
19 | CN(C)c1ccc(C(c2ccc(N(C)C)cc2)c2ccc(N(C)C)cc2)cc1 | – | – | – | 1.6
20 | CN1CCN(CCCCNc2ccccc2Sc2cccc(NCCCCCNc3cccc(Sc4ccccc4NCCCCN4CCN(C)CC4)c3)c2)CC1 | – | – | – | 1
21 | COc1ccc(/C=C/C(=O)NCCCCN2CCCN(C(=O)/C=C/c3ccc(OC)cc3)C2)cc1 | – | – | – | 5.01
22 | Clc1ccc(Sc2ccccc2)c(NCCN2CCCC2)c1 | – | – | – | 4.34
23 | Cc1ccc(Sc2ccc(Cl)cc2NCCCN2CCN(C)CC2)cc1 | – | – | – | 3.33
24 | CCC(C)(C)c1ccc(OCCCCN)c(C(C)(C)CC)c1 | 0 | 0 | 0 | –
25 | Clc1ccc(Sc2ccc(Cl)cc2NCCCN2CCCC2)cc1 | – | – | – | 4.06
26 | Cc1ccc(Sc2ccc(C)cc2NCCCN2CCN(C)CC2)cc1 | – | – | – | 4.38

Row | Structure (SMILES) | inhibition [1] [%] | inhibition [2] [%] | inhibition [3] [%] | Natural log of inhibition constant (Ki in uM) [4]
27 | COc1ccc(CCC(=O)NCCCNCCCCN)cc1 | – | – | – | 5.82
28 | NCc1ccccc1Sc1ccccc1CO | 31 | 0 | 0 | –
29 | CN1CCN(CCNc2cc(Cl)ccc2Sc2ccccc2)CC1 | – | – | – | 3.68
30 | Clc1ccc(Sc2ccccc2)c(NCCN2CCCCC2)c1 | – | – | – | 6.55
31 | C[C@@H]1CN(CCCn2c3ccccc3c3ccccc32)C[C@H](C)N1 | 23 | 15 | 10 | –
32 | Clc1ccc(Sc2ccc(Cl)cc2NCCCN2CCCCC2)cc1 | – | – | – | 4.09
33 | CN1CCN(CCCNc2cc(Cl)ccc2Sc2cc(Cl)ccc2Cl)CC1 | – | – | – | 3.4
34 | CC(=O)c1ccc(Sc2ccc(Cl)cc2NCCCN2CCN(C)CC2)cc1 | – | – | – | 2.94
35 | NCCNCCCNc1cc(Cl)ccc1Sc1ccccc1 | – | – | – | 3
36 | NCCc1ccc(Oc2ccccc2)cc1 | 0 | 0 | 0 | –
37 | Clc1ccc(Sc2ccccc2)c(NCCCN2CCCC2)c1 | – | – | – | 3.78
38 | CN1CCN(CCCNc2cc(Cl)ccc2Sc2ccc(F)cc2)CC1 | – | – | – | 4.74
39 | NCCC1CCN(Cc2ccccc2)CC1 | 0 | 0 | 0 | –
40 | CN1CCN(CCNc2ccccc2Sc2ccc(Cl)cc2)CC1 | – | – | – | 4.38
41 | Cc1ccc(Sc2ccccc2NCCCN2CCN(C)CC2)cc1 | – | – | – | 4.17
42 | Fc1ccc(C(CCCN2CCNCC2)c2ccc(F)cc2)cc1 | 18 | 9 | 0 | –
43 | N#Cc1ccc(C2NCCc3c2[nH]c2ccccc32)cc1 (stereo not drawn) | 0 | 0 | 0 | –
44 | CN1CCN(CCNc2cc(Cl)ccc2Sc2ccc(Cl)cc2)CC1 | – | – | – | 3.85
45 | CCN(CC)CCCNc1cc(Cl)ccc1Sc1ccccc1 | – | – | – | 3.74
46 | COc1ccc(/C=C/C(=O)N2CCCN(CCCCN)C2)cc1 | – | – | – | 5.01
47 | CNCCC=C1c2ccccc2CCc2ccccc21 | 25 | 0 | 0 | –
48 | COc1cc(CC2NCCc3c2[nH]c2ccccc32)ccc1O (stereo not drawn) | 27 | 13 | 0 | –
49 | CN(C)CCCC(CN)(c1ccccc1)c1ccccc1 | 36 | 9 | 0 | –
50 | CN(C)CCNc1cc(Cl)ccc1Sc1ccc(Cl)cc1 | – | – | – | 3.91
51 | CN(C)CCNc1ccccc1Sc1ccc(Cl)cc1 | – | – | – | 4.38
52 | O=C(/C=C/c1ccc(O)c(O)c1)NCCCNCCCCNCCCNC(=O)/C=C/c1ccc(O)c(O)c1 | – | – | – | 2.77
